Source: ChEMBL document CHEMBL4152188, “Design, synthesis and biological evaluation of C(4) substituted monobactams as antibacterial agents against multidrug-resistant Gram-negative bacteria” (Eur J Med Chem, 2018)
≈ marks a conversion by molar mass, not a printed value.

How the values were obtained:
Type in all cases: functional
Escherichia coli [1] = assay: Antibacterial activity against extended-spectrum beta-lactamase producing Escherichia coli isolate 209285 after 18 hrs by CLSI broth microdilution method; settings: isolate 209285, 18 h
Escherichia coli [2] = assay: Selectivity index, ratio of MIC for against extended-spectrum beta-lactamase producing Escherichia coli isolate 208687 to MIC for extended-spectrum beta-lactamase producing Escherichia coli isolate 208687 in presence of BPL
Escherichia coli [3] = assay: Antibacterial activity against extended-spectrum beta-lactamase producing Escherichia coli isolate 106342 after 18 hrs by CLSI broth microdilution method; settings: isolate 106342, 18 h
Pseudomonas aeruginosa [4] = assay: Antibacterial activity against IMP-4 producing Pseudomonas aeruginosa isolate 209471 after 18 hrs in presence of BPL by CLSI broth microdilution method; settings: isolate 209471, 18 h
Method in brief: (§1)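 CLSI broth microdilution against clinical isolates (ESBL E. coli, KPC-2 MDR K. pneumoniae, IMP-4 MDR P. aeruginosa; five per species). Iron limitation: Mueller-Hinton broth supplemented with 16 mg/liter 2,2'-bipyridyl to complex iron and induce iron uptake systems. Read-out: MIC.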

Klebsiella pneumoniae [5] = assay: Antibacterial activity against KPC-2 producing Klebsiella pneumoniae isolate 209632 after 18 hrs by CLSI broth microdilution method; settings: isolate 209632, 18 h
Pseudomonas aeruginosa [6] = assay: Selectivity index, ratio of MIC for against IMP-4 producing Pseudomonas aeruginosa isolate 212886 to MIC for against IMP-4 producing Pseudomonas aeruginosa isolate 212886 in presence of BPL
Pseudomonas aeruginosa [7] = assay: Antibacterial activity against IMP-4 producing Pseudomonas aeruginosa isolate 209321 after 18 hrs by CLSI broth microdilution method; settings: isolate 209321, 18 h
Escherichia coli [8] = assay: Selectivity index, ratio of MIC for against extended-spectrum beta-lactamase producing Escherichia coli isolate 106342 to MIC for extended-spectrum beta-lactamase producing Escherichia coli isolate 106342 in presence of BPL
Escherichia coli [9] = assay: Antibacterial activity against Escherichia coli isolate 210737 after 18 hrs in presence of BPL by CLSI broth microdilution method; settings: isolate 210737, 18 h; method in brief: as §1
Pseudomonas aeruginosa [10] = assay: Antibacterial activity against IMP-4 producing Pseudomonas aeruginosa isolate 208247 after 18 hrs in presence of BPL by CLSI broth microdilution method; settings: isolate 208247, 18 h; method in brief: as §1
Klebsiella pneumoniae [11] = assay: Antibacterial activity against KPC-2 producing Klebsiella pneumoniae isolate 209632 after 18 hrs in presence of BPL by CLSI broth microdilution method; settings: isolate 209632, 18 h; method in brief: as §1
Klebsiella pneumoniae [12] = assay: Selectivity index, ratio of MIC for against KPC-2 producing Klebsiella pneumoniae isolate 212423 to MIC for against KPC-2 producing Klebsiella pneumoniae isolate 212423 in presence of BPL
Klebsiella pneumoniae [13] = assay: Selectivity index, ratio of MIC for against KPC-2 producing Klebsiella pneumoniae isolate 212229 to MIC for against KPC-2 producing Klebsiella pneumoniae isolate 212229 in presence of BPL
Escherichia coli [14] = assay: Antibacterial activity against extended-spectrum beta-lactamase producing Escherichia coli isolate 208687 after 18 hrs by CLSI broth microdilution method; settings: isolate 208687, 18 h
Pseudomonas aeruginosa [15] = assay: Selectivity index, ratio of MIC for against IMP-4 producing Pseudomonas aeruginosa isolate 208247 to MIC for against IMP-4 producing Pseudomonas aeruginosa isolate 208247 in presence of BPL
Pseudomonas aeruginosa [16] = assay: Antibacterial activity against IMP-4 producing Pseudomonas aeruginosa isolate 207272 after 18 hrs in presence of BPL by CLSI broth microdilution method; settings: isolate 207272, 18 h; method in brief: as §1
Pseudomonas aeruginosa [17] = assay: Selectivity index, ratio of MIC for against IMP-4 producing Pseudomonas aeruginosa isolate 209471 to MIC for against IMP-4 producing Pseudomonas aeruginosa isolate 209471 in presence of BPL
Klebsiella pneumoniae [18] = assay: Antibacterial activity against KPC-2 producing Klebsiella pneumoniae isolate 209735 after 18 hrs in presence of BPL by CLSI broth microdilution method; settings: isolate 209735, 18 h; method in brief: as §1
Klebsiella pneumoniae [19] = assay: Antibacterial activity against KPC-2 producing Klebsiella pneumoniae isolate 212423 after 18 hrs in presence of BPL by CLSI broth microdilution method; settings: isolate 212423, 18 h; method in brief: as §1
Pseudomonas aeruginosa [20] = assay: Antibacterial activity against IMP-4 producing Pseudomonas aeruginosa isolate 212886 after 18 hrs in presence of BPL by CLSI broth microdilution method; settings: isolate 212886, 18 h; method in brief: as §1
Klebsiella pneumoniae [21] = assay: Antibacterial activity against KPC-2 producing Klebsiella pneumoniae isolate 212229 after 18 hrs in presence of BPL by CLSI broth microdilution method; settings: isolate 212229, 18 h; method in brief: as §1
Pseudomonas aeruginosa [22] = assay: Antibacterial activity against IMP-4 producing Pseudomonas aeruginosa isolate 209471 after 18 hrs by CLSI broth microdilution method; settings: isolate 209471, 18 h
Escherichia coli [23] = assay: Selectivity index, ratio of MIC for against extended-spectrum beta-lactamase producing Escherichia coli isolate 209285 to MIC for extended-spectrum beta-lactamase producing Escherichia coli isolate 209285 in presence of BPL
Pseudomonas aeruginosa [24] = assay: Antibacterial activity against IMP-4 producing Pseudomonas aeruginosa isolate 209321 after 18 hrs in presence of BPL by CLSI broth microdilution method; settings: isolate 209321, 18 h; method in brief: as §1
Klebsiella pneumoniae [25] = assay: Selectivity index, ratio of MIC for against KPC-2 producing Klebsiella pneumoniae isolate 212232 to MIC for against KPC-2 producing Klebsiella pneumoniae isolate 212232 in presence of BPL
Klebsiella pneumoniae [26] = assay: Antibacterial activity against KPC-2 producing Klebsiella pneumoniae isolate 212232 after 18 hrs in presence of BPL by CLSI broth microdilution method; settings: isolate 212232, 18 h; method in brief: as §1
Pseudomonas aeruginosa [27] = assay: Antibacterial activity against IMP-4 producing Pseudomonas aeruginosa isolate 207272 after 18 hrs by CLSI broth microdilution method; settings: isolate 207272, 18 h
Pseudomonas aeruginosa [28] = assay: Selectivity index, ratio of MIC for against IMP-4 producing Pseudomonas aeruginosa isolate 207272 to MIC for against IMP-4 producing Pseudomonas aeruginosa isolate 207272 in presence of BPL
Escherichia coli [29] = assay: Antibacterial activity against Escherichia coli isolate 210737 after 18 hrs by CLSI broth microdilution method; settings: isolate 210737, 18 h
Escherichia coli [30] = assay: Antibacterial activity against extended-spectrum beta-lactamase producing Escherichia coli isolate 212648 after 18 hrs in presence of BPL by CLSI broth microdilution method; settings: isolate 212648, 18 h; method in brief: as §1
Escherichia coli [31] = assay: Selectivity index, ratio of MIC for against Escherichia coli isolate 210737 to MIC for Escherichia coli isolate 210737 in presence of BPL
Klebsiella pneumoniae [32] = assay: Antibacterial activity against KPC-2 producing Klebsiella pneumoniae isolate 209735 after 18 hrs by CLSI broth microdilution method; settings: isolate 209735, 18 h
Pseudomonas aeruginosa [33] = assay: Selectivity index, ratio of MIC for against IMP-4 producing Pseudomonas aeruginosa isolate 209321 to MIC for against IMP-4 producing Pseudomonas aeruginosa isolate 209321 in presence of BPL
Escherichia coli [34] = assay: Antibacterial activity against extended-spectrum beta-lactamase producing Escherichia coli isolate 212648 after 18 hrs by CLSI broth microdilution method; settings: isolate 212648, 18 h
Escherichia coli [35] = assay: Antibacterial activity against extended-spectrum beta-lactamase producing Escherichia coli isolate 208687 after 18 hrs in presence of BPL by CLSI broth microdilution method; settings: isolate 208687, 18 h; method in brief: as §1
Escherichia coli [36] = assay: Antibacterial activity against extended-spectrum beta-lactamase producing Escherichia coli isolate 209285 after 18 hrs in presence of BPL by CLSI broth microdilution method; settings: isolate 209285, 18 h; method in brief: as §1
Escherichia coli [37] = assay: Selectivity index, ratio of MIC for against extended-spectrum beta-lactamase producing Escherichia coli isolate 212648 to MIC for extended-spectrum beta-lactamase producing Escherichia coli isolate 212648 in presence of BPL
Klebsiella pneumoniae [38] = assay: Selectivity index, ratio of MIC for against KPC-2 producing Klebsiella pneumoniae isolate 209735 to MIC for against KPC-2 producing Klebsiella pneumoniae isolate 209735 in presence of BPL
Pseudomonas aeruginosa [39] = assay: Antibacterial activity against IMP-4 producing Pseudomonas aeruginosa isolate 208247 after 18 hrs by CLSI broth microdilution method; settings: isolate 208247, 18 h
Escherichia coli [40] = assay: Antibacterial activity against extended-spectrum beta-lactamase producing Escherichia coli isolate 106342 after 18 hrs in presence of BPL by CLSI broth microdilution method; settings: isolate 106342, 18 h; method in brief: as §1
Klebsiella pneumoniae [41] = assay: Antibacterial activity against KPC-2 producing Klebsiella pneumoniae isolate 212229 after 18 hrs by CLSI broth microdilution method; settings: isolate 212229, 18 h
Klebsiella pneumoniae [42] = assay: Selectivity index, ratio of MIC for against KPC-2 producing Klebsiella pneumoniae isolate 209632 to MIC for against KPC-2 producing Klebsiella pneumoniae isolate 209632 in presence of BPL
Klebsiella pneumoniae [43] = assay: Antibacterial activity against KPC-2 producing Klebsiella pneumoniae isolate 212232 after 18 hrs by CLSI broth microdilution method; settings: isolate 212232, 18 h
Klebsiella pneumoniae [44] = assay: Antibacterial activity against KPC-2 producing Klebsiella pneumoniae isolate 212423 after 18 hrs by CLSI broth microdilution method; settings: isolate 212423, 18 h
Pseudomonas aeruginosa [45] = assay: Antibacterial activity against IMP-4 producing Pseudomonas aeruginosa isolate 212886 after 18 hrs by CLSI broth microdilution method; settings: isolate 212886, 18 h

MIC (Escherichia coli [1]): 16 µg/mL (≈ 20 µM) | MIC (Escherichia coli [3]): 8 µg/mL (≈ 10 µM) | MIC (Pseudomonas aeruginosa [4]): 32 µg/mL | MIC (Klebsiella pneumoniae [5]): > 64 µg/mL | MIC (Pseudomonas aeruginosa [7]): 64 µg/mL (≈ 80 µM) | MIC (Escherichia coli [9]): 64 µg/mL | MIC (Pseudomonas aeruginosa [10]): 32 µg/mL | MIC (Klebsiella pneumoniae [11]): 8 µg/mL | MIC (Escherichia coli [14]): 16 µg/mL (≈ 20 µM) | MIC (Pseudomonas aeruginosa [16]): 16 µg/mL | MIC (Klebsiella pneumoniae [18]): 8 µg/mL | MIC (Klebsiella pneumoniae [19]): 8 µg/mL | MIC (Pseudomonas aeruginosa [20]): > 64 µg/mL | MIC (Klebsiella pneumoniae [21]): 8 µg/mL | MIC (Pseudomonas aeruginosa [22]): 64 µg/mL (≈ 80 µM) | MIC (Pseudomonas aeruginosa [24]): 32 µg/mL | MIC (Klebsiella pneumoniae [26]): 4 µg/mL | MIC (Pseudomonas aeruginosa [27]): 32 µg/mL (≈ 40 µM) | MIC (Escherichia coli [29]): > 64 µg/mL | MIC (Escherichia coli [30]): 16 µg/mL | MIC (Klebsiella pneumoniae [32]): > 64 µg/mL | MIC (Escherichia coli [34]): 16 µg/mL (≈ 20 µM) | MIC (Escherichia coli [35]): 2 µg/mL | MIC (Escherichia coli [36]): 8 µg/mL | MIC (Pseudomonas aeruginosa [39]): 32 µg/mL (≈ 40 µM) | MIC (Escherichia coli [40]): 4 µg/mL | MIC (Klebsiella pneumoniae [41]): > 64 µg/mL | MIC (Klebsiella pneumoniae [43]): > 64 µg/mL | MIC (Klebsiella pneumoniae [44]): > 64 µg/mL | MIC (Pseudomonas aeruginosa [45]): > 64 µg/mL
Structure (SMILES): CC(C)C(O/N=C(\C(=O)N[C@@H]1C(=O)N(S(=O)(=O)O)[C@@H]1COC(=O)C1CN(C(=O)c2ccc(O)c(O)c2Cl)C1)c1csc(N)n1)c1cc(=O)c(O)cn1O (stereo not given in full)
Selectivity Index (Escherichia coli [2]): 8 | Selectivity Index (Pseudomonas aeruginosa [6]): 1 - 2 | Selectivity Index (Escherichia coli [8]): 2 | Selectivity Index (Klebsiella pneumoniae [12]): >8 | Selectivity Index (Klebsiella pneumoniae [13]): >8 | Selectivity Index (Pseudomonas aeruginosa [15]): 1 | Selectivity Index (Pseudomonas aeruginosa [17]): 2 | Selectivity Index (Escherichia coli [23]): 2 | Selectivity Index (Klebsiella pneumoniae [25]): >16 | Selectivity Index (Pseudomonas aeruginosa [28]): 2 | Selectivity Index (Escherichia coli [31]): 1 - 8 | Selectivity Index (Pseudomonas aeruginosa [33]): 2 | Selectivity Index (Escherichia coli [37]): 1 | Selectivity Index (Klebsiella pneumoniae [38]): >8 | Selectivity Index (Klebsiella pneumoniae [42]): >8
